Data set [1] is described as follows: folding enthalpy; higher = less favourable; fluorescence melt of hairpins on a sequencing array, two-state fit. The conditions noted are these: sodium 0.088 M. An outline of the steps:
(§1)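 Folding enthalpy and melting temperature come from bootstrapped two-state fits to Cy3 fluorescence of library hairpins carrying annealed Cy3 and quencher oligos on a sequenced MiSeq flow cell. Imaging was done in 50 mM Na-HEPES pH 8.0, 25 mM NaCl, stepping by 2.5 °C up to 60 °C, and signals were normalised to pre-quench Cy3 and to control constructs. Results of four replicates were combined by inverse variance, and fitted temperatures were raised by 9.35 °C to match UV melts.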

Data set [2] is described as follows: melting temperature; fluorescence melt of hairpins on a sequencing array, two-state fit, raised by 9.35 °C to match UV melts. The settings on record: sodium 0.088 M. An outline of the steps:
as §1

On to GTCGGGACGAAAGTCGAC (((..(((....)))))), for which the folding enthalpy in data set [1] was -18.9 kcal/mol. For the same sequence, in data set [2], the Tm is 47.5 °C.
The matching figures for GGGACTCGAAAGAGCCCC (((.(((....))).))): -34.6 kcal/mol and 57.1 °C.
As for GGTTGCGGAAACGTAACC ((((.((....)).)))), the folding enthalpy in data set [1] was -47.9 kcal/mol. For the same sequence, the Tm in data set [2] came out at 54 °C.
For GTGTCTGAAAAGACAC ((((((....)))))) the same measures were -33.7 kcal/mol and 61 °C.
For GATCCATGGCTGGATC ((((((....)))))) the same measures were -35.8 kcal/mol and 50.5 °C.
As for GATAACGAAAGTTTATC ((((((....))).))), in data set [1], the folding enthalpy is -14.2 kcal/mol. Besides, in data set [2], the Tm turned out to be 31.8 °C.
In the case of GATCCGACAGCGGATC ((((((....)))))), the folding enthalpy in data set [1] is -34.2 kcal/mol. The Tm in data set [2] stood at 54 °C.
The matching figures for GATCTCCGCCGAGATC ((((((....)))))): -49.6 kcal/mol and 50.9 °C.
For the sequence GATCTCTGTCGAGATC ((((((....)))))), in data set [1], the folding enthalpy is -37.4 kcal/mol. Further, the Tm in data set [2] came to 51.8 °C.
For GATCGCATGGGCGATC ((((((....)))))), in data set [1], the folding enthalpy is -40.5 kcal/mol. The Tm in data set [2] came to 68.5 °C.
The matching figures for GTACTTCCGAAAGGATAC (((..(((....)))))): -10.3 kcal/mol and 24.9 °C.
For GCTCAGCGAAAGCGGCGC ((.(.((....)).).)) the same measures were -19.5 kcal/mol and 58.4 °C.
For GGATTCGAAAGAACATCC ((((((....)))..))) the same measures were -14.1 kcal/mol and 29.4 °C.
In the case of GATCGTCTCGACGATC ((((((....)))))), the folding enthalpy in data set [1] is -40.9 kcal/mol. The Tm in data set [2] came to 65.3 °C.
For GCGACGAGTCGC ((((....)))) the same measures were -36.6 kcal/mol and 60.6 °C.
The matching figures for GACTACCGAAAGGTGGTC (((.(((....))).))): -38.6 kcal/mol and 58.4 °C.
For GTAGCGGGAAACTGCTGC (.(((.(....).))).) the same measures were -22.6 kcal/mol and 44.2 °C.
As to GCGCTGCGAAAGCCACGC (((..((....))..))), in data set [1], the folding enthalpy is -19.7 kcal/mol. The Tm in data set [2] amounted to 52.7 °C.
The matching figures for GGGTCCGAAAGGAGACCC ((((((....)))..))): -22 kcal/mol and 53.1 °C.
On to GCCTTGCGAAAGCCACGC ((.(.((....)).).)), for which the folding enthalpy in data set [1] is -7.87 kcal/mol. Moreover, the Tm in data set [2] was 46.8 °C.
The matching figures for GACGAACGAAAGTTTGTC (((.(((....))).))): -43.7 kcal/mol and 54.2 °C.
Regarding GCGCACGAAAGTGTCGC ((((((....))).))), the folding enthalpy in data set [1] was -27.6 kcal/mol. The Tm in data set [2] was 64.2 °C.
The matching figures for GCCCCCACGAAAGTGGGC (((..(((....)))))): -5.47 kcal/mol and 38.6 °C.
Regarding GATCACAAGGTGATC ((((((...)))))), the folding enthalpy in data set [1] is -38.4 kcal/mol. Moreover, the Tm in data set [2] was determined as 58.4 °C.
For GCGCTGGCGAAAGCCCGC (((..(((....)))))), the folding enthalpy in data set [1] was -17 kcal/mol. In addition, the Tm in data set [2] came to 55.5 °C.
For GTTCTGCGAAAGCACAAC (((.(((....))).))) the same measures were -12.6 kcal/mol and 33.3 °C.
As for GATCGGGACCCGATC ((((((...)))))), the folding enthalpy in data set [1] was -41.2 kcal/mol. The Tm in data set [2] worked out at 56.9 °C.
Take GGCGACCCGAAAGGGGCC (((..(((....)))))): the folding enthalpy in data set [1] was -13.1 kcal/mol. In addition, in data set [2], the Tm stood at 54.6 °C.
For GTACGAGCGAAAGCTTAC (((..(((....)))))) the same measures were -8.2 kcal/mol and 22.6 °C.
In the case of GCATTTCGAAAGAATGC (((.(((....)))))), the folding enthalpy in data set [1] is -30.5 kcal/mol. Besides, in data set [2], the Tm was found to be 45.5 °C.
For the sequence GCACCGCGAAAGCCTTGC (((..((....))..))), in data set [1], the folding enthalpy is -14.8 kcal/mol. Also, the Tm in data set [2] was found to be 37 °C.
For GCCACTTCGAAAGAAGGC (((..(((....)))))) the same measures were -13 kcal/mol and 35.5 °C.
The matching figures for GGTAGCTCGAAAGAGACC (((..(((....)))))): -11.7 kcal/mol and 28.3 °C.
For GGCGCTGGAAACAGCACC ((.((((....)))).)) the same measures were -29.7 kcal/mol and 54.8 °C.
For GTCCGCGAAAGCGGGAC ((((((....))).))), in data set [1], the folding enthalpy was -12.4 kcal/mol. Besides, in data set [2], the Tm is 63.5 °C.
For GGGCACGGAAACGTGTCC ((.((((....)))).)) the same measures were -40.8 kcal/mol and 63.4 °C.
The matching figures for GTAGGCGCGAAAGCGTAC (((..(((....)))))): -9.85 kcal/mol and 34.9 °C.

These data come from the array DNA melting data of Ke et al. (doi:10.1101/2024.01.08.574731).
